Test results taken from ChEMBL document CHEMBL1156332, “Polysubstituted pyrazoles, part 6. Synthesis of some 1-(4-chlorophenyl)-4-hydroxy-1H-pyrazol-3-carbonyl derivatives linked to nitrogenous heterocyclic ring systems as potential antitumor agents” (2010).

Columns and labels:
Type in all cases: functional
A549 = assay: Growth inhibition of human A549 cells after 48 hrs by sulforhodamine B assay; conditions: A549, 48 h
Outline: (§1)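 NCI 60-line panel, five concentrations (0.01–100 µM) from DMSO stock diluted in medium with gentamicin. Cells were plated 24 h before dosing, with time-zero plates fixed at drug addition, then exposed 48 h at 37 °C, 5% CO₂. Adherent cells were fixed with cold TCA (10% final) and suspension cells with 16% TCA. Staining used 0.4% SRB, solubilised in 10 mM Tris and read at 515 nm. GI₅₀ was taken from log concentration–% growth curves.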

HOP-92 = assay: Growth inhibition of human HOP92 cells after 48 hrs by sulforhodamine B assay; conditions: HOP-92, 48 h; outline: as §1
SF-295 = assay: Growth inhibition of human SF295 cells after 48 hrs by sulforhodamine B assay; conditions: SF-295, 48 h; outline: as §1
SNB-75 = assay: Growth inhibition of human SNB75 cells after 48 hrs by sulforhodamine B assay; conditions: SNB-75, 48 h
Outline: (§2)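 Adherent lines plated and held 24 h at 37 °C, 5% CO2, 100% humidity; time-zero plates TCA-fixed at drug addition. Drugs from DMSO stocks were made into five concentrations by 10-fold or half-log serial dilution and applied for 48 h continuous exposure. Cells were fixed with cold TCA (10% final) for 60 min at 4 °C, then stained with 0.4% SRB in 1% acetic acid for 10 min. Dye was solubilized in 10 mM Tris base and read at 515 nm. GI50 was taken from log concentration–growth curves.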

A498 = assay: Growth inhibition of human A498 cells after 48 hrs by sulforhodamine B assay; conditions: A498, 48 h; outline: as §1
ACHN = assay: Growth inhibition of human ACHN cells after 48 hrs by sulforhodamine B assay; outline: as §1
SK-MEL-28 = assay: Growth inhibition of human SK-MEL-28 cells after 48 hrs by sulforhodamine B assay; conditions: SK-MEL-28, 48 h; outline: as §2
NCI-H23 = assay: Growth inhibition of human NCI-H23 cells after 48 hrs by sulforhodamine B assay; conditions: NCI-H23, 48 h; outline: as §1
MDA-MB-468 = assay: Growth inhibition of human MDA-MB-468 cells after 48 hrs by sulforhodamine B assay; conditions: MDA-MB-468, 48 h; outline: as §1
TK-10 = assay: Growth inhibition of human TK10 cells after 48 hrs by sulforhodamine B assay; conditions: TK-10, 48 h; outline: as §2
[1] = Cytotoxicity against human melanoma cells after 48 hrs by sulforhodamine B assay; conditions: Melanoma cell; for CC50: read-out: LC50 (the source's name)
Outline: (§3)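 NCI five-dose screen: about 60 human tumour lines grouped into nine subpanels were plated and incubated 24 h before dosing. Compounds went in as DMSO stock and were diluted in medium to five final concentrations (0.01–100 µM). Exposure was 48 h continuous at 37 °C, 5% CO₂, followed by TCA fixation and SRB staining read at 515 nm. Per-line GI₅₀, TGI and LC₅₀ came from log concentration–% growth curves, averaged per subpanel as MG-MID.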

OVCAR-5 = assay: Growth inhibition of human OVCAR5 cells after 48 hrs by sulforhodamine B assay; conditions: OVCAR-5, 48 h; outline: as §1
SK-MEL-5 = assay: Growth inhibition of human SK-MEL-5 cells after 48 hrs by sulforhodamine B assay; conditions: SK-MEL-5, 48 h; outline: as §2
M14 = assay: Growth inhibition of human M14 cells after 48 hrs by sulforhodamine B assay; conditions: M14, 48 h; outline: as §1
[2] = Cytotoxicity against human CNS cancer cells after 48 hrs by sulforhodamine B assay; conditions: Cancer cell lines; outline: as §3
HCT-116 = assay: Growth inhibition of human HCT116 cells after 48 hrs by sulforhodamine B assay; conditions: HCT-116, 48 h; outline: as §1
HOP-62 = assay: Growth inhibition of human HOP62 cells after 48 hrs by sulforhodamine B assay; conditions: HOP-62, 48 h; outline: as §1
SK-OV-3 = assay: Growth inhibition of human SKOV3 cells after 48 hrs by sulforhodamine B assay; conditions: SK-OV-3, 48 h; outline: as §2
OVCAR-4 = assay: Growth inhibition of human OVCAR4 cells after 48 hrs by sulforhodamine B assay; conditions: OVCAR-4, 48 h; outline: as §1
HCC 2998 = assay: Growth inhibition of human HCC2998 cells after 48 hrs by sulforhodamine B assay; conditions: HCC 2998, 48 h; outline: as §1
SF-539 = assay: Growth inhibition of human SF539 cells after 48 hrs by sulforhodamine B assay; conditions: SF-539, 48 h; outline: as §2
U-251 = assay: Growth inhibition of human U251 cells after 48 hrs by sulforhodamine B assay; conditions: U-251, 48 h; outline: as §2
COLO 205 = assay: Growth inhibition of human COLO205 cells after 48 hrs by sulforhodamine B assay; conditions: COLO 205, 48 h; outline: as §1
[3] = Cytotoxicity against human prostate cancer cells after 48 hrs by sulforhodamine B assay; conditions: Cancer cell lines; outline: as §3
RXF 393 = assay: Growth inhibition of human […] cells after 48 hrs by sulforhodamine B assay; conditions: RXF 393, 48 h; outline: as §1
KM12 = assay: Growth inhibition of human KM12 cells after 48 hrs by sulforhodamine B assay; conditions: KM12, 48 h; outline: as §1
HT-29 = assay: Growth inhibition of human HT-29 cells after 48 hrs by sulforhodamine B assay; conditions: HT-29, 48 h; outline: as §1
SN12C = assay: Growth inhibition of human SN12C cells after 48 hrs by sulforhodamine B assay; outline: as §2
CCRF-CEM = assay: Growth inhibition of human CCRF-CEM cells after 48 hrs by sulforhodamine B assay; outline: as §1
[4] = Growth inhibition of human NCI-H322 cells after 48 hrs by sulforhodamine B assay; conditions: NCI-H322, 48 h; outline: as §1
786-0 = assay: Growth inhibition of human 786-0 cells after 48 hrs by sulforhodamine B assay; conditions: 786-0, 48 h; outline: as §1
[5] = Cytotoxicity against human renal cancer cells after 48 hrs by sulforhodamine B assay; conditions: Cancer cell lines; outline: as §3
[6] = Cytotoxicity against human breast cancer cells after 48 hrs by sulforhodamine B assay; conditions: Cancer cell lines; outline: as §3
UO-31 = assay: Growth inhibition of human UO31 cells after 48 hrs by sulforhodamine B assay; conditions: UO-31, 48 h; outline: as §2
SF-268 = assay: Growth inhibition of human SF268 cells after 48 hrs by sulforhodamine B assay; conditions: SF-268, 48 h; outline: as §1
RPMI-8226 = assay: Growth inhibition of human RPMI8226 cells after 48 hrs by sulforhodamine B assay; conditions: RPMI-8226, 48 h; outline: as §1
MCF7 = assay: Growth inhibition of human MCF7 cells after 48 hrs by sulforhodamine B assay; conditions: MCF7, 48 h; outline: as §1
[7] = Cytotoxicity against human ovarian cancer cells after 48 hrs by sulforhodamine B assay; conditions: Cancer cell lines; outline: as §3
LOX IMVI = assay: Growth inhibition of human LOXIMVI cells after 48 hrs by sulforhodamine B assay; outline: as §1
BT-549 = assay: Growth inhibition of human BT549 cells after 48 hrs by sulforhodamine B assay; conditions: BT-549, 48 h; outline: as §1
OVCAR-3 = assay: Growth inhibition of human OVCAR-3 cells after 48 hrs by sulforhodamine B assay; conditions: OVCAR-3, 48 h; outline: as §1

## CC1=NN(C(=O)c2nn(-c3ccc(Cl)cc3)cc2O)C(=O)C1
A549
  GI50: 0.82 µM
HOP-92
  GI50: 3.67 µM
SF-295
  GI50: 230 nM
SNB-75
  GI50: 530 nM
A498
  GI50: 450 nM
ACHN
  GI50: 880 nM
SK-MEL-28
  GI50: 3.06 µM
NCI-H23
  GI50: 2.9 µM
MDA-MB-468
  GI50: 4.57 µM
TK-10
  GI50: 790 nM
[1]
  GI50: 1.82 µM
  TGI: 70.5 µM
  CC50: 93.6 µM
OVCAR-5
  GI50: 3.32 µM
SK-MEL-5
  GI50: 1700 nM
M14
  GI50: 1.78 µM
[2]
  GI50: 1090 nM
  TGI: 79.6 µM
HCT-116
  GI50: 680 nM
HOP-62
  GI50: 1330 nM
SK-OV-3
  GI50: 1.53 µM
OVCAR-4
  GI50: 2400 nM
HCC 2998
  GI50: 3.67 µM
SF-539
  GI50: 1700 nM
U-251
  GI50: 410 nM
COLO 205
  GI50: 4.81 µM
[3]
  GI50: 5.22 µM
RXF 393
  GI50: 15.4 µM
KM12
  GI50: 2.27 µM
HT-29
  GI50: 6.16 µM
SN12C
  GI50: 1.42 µM
CCRF-CEM
  GI50: 420 nM
[4]
  GI50: 850 nM
786-0
  GI50: 6.45 µM
[5]
  GI50: 1.67 µM
  TGI: 77 µM
[6]
  GI50: 2.02 µM
  TGI: 90.1 µM
UO-31
  GI50: 0.67 µM
SF-268
  GI50: 0.49 µM
RPMI-8226
  GI50: 1660 nM
MCF7
  GI50: 3.61 µM
[7]
  GI50: 1740 nM
  TGI: 83.8 µM
LOX IMVI
  GI50: 1550 nM
BT-549
  GI50: 650 nM
OVCAR-3
  GI50: 1210 nM

## O=C(c1nn(-c2ccc(Cl)cc2)cc1O)n1nc(-c2ccco2)cc1C(F)(F)F
A549
  GI50: 7.23 µM
HOP-92
  GI50: 4.9 µM
SF-295
  GI50: 480 nM
SNB-75
  GI50: 820 nM
A498
  GI50: 8710 nM
ACHN
  GI50: 2530 nM
SK-MEL-28
  GI50: 9.22 µM
NCI-H23
  GI50: 5.59 µM
MDA-MB-468
  GI50: 4.66 µM
TK-10
  GI50: 1450 nM
[1]
  GI50: 4.14 µM
  TGI: 63.7 µM
  CC50: 89.4 µM
OVCAR-5
  GI50: 2.6 µM
SK-MEL-5
  GI50: 2490 nM
M14
  GI50: 4.28 µM
[2]
  GI50: 2990 nM
  TGI: 90.5 µM
HCT-116
  GI50: 2000 nM
HOP-62
  GI50: 1980 nM
SK-OV-3
  GI50: 3.55 µM
OVCAR-4
  GI50: 2430 nM
HCC 2998
  GI50: 10.5 µM
SF-539
  GI50: 2810 nM
U-251
  GI50: 5860 nM
COLO 205
  GI50: 2.97 µM
[3]
  GI50: 18.4 µM
RXF 393
  GI50: 0.03 µM
KM12
  GI50: 5.88 µM
HT-29
  GI50: 4.56 µM
SN12C
  GI50: 5.18 µM
CCRF-CEM
  GI50: 690 nM
[4]
  GI50: 830 nM
786-0
  GI50: 6.6 µM
[5]
  GI50: 3.85 µM
  TGI: 75.6 µM
[6]
  GI50: 3.07 µM
  TGI: 77 µM
UO-31
  GI50: 3.84 µM
SF-268
  GI50: 3.63 µM
RPMI-8226
  GI50: 1420 nM
MCF7
  GI50: 3.51 µM
[7]
  GI50: 2180 nM
  TGI: 94.5 µM
LOX IMVI
  GI50: 2370 nM
BT-549
  GI50: 1140 nM
OVCAR-3
  GI50: 1720 nM

## Cc1cc(C)n(C(=O)c2nn(-c3ccc(Cl)cc3)cc2O)n1
A549
  GI50: 3.72 µM
HOP-92
  GI50: 4.52 µM
SF-295
  GI50: 1810 nM
SNB-75
  GI50: 3520 nM
A498
  GI50: 2900 nM
ACHN
  GI50: 3770 nM
SK-MEL-28
  GI50: 6.28 µM
NCI-H23
  GI50: 3.31 µM
MDA-MB-468
  GI50: 8.9 µM
TK-10
  GI50: 4710 nM
[1]
  GI50: 4.95 µM
  TGI: 71.4 µM
  CC50: 92.8 µM
OVCAR-5
  GI50: 4.98 µM
SK-MEL-5
  GI50: 6760 nM
M14
  GI50: 4.69 µM
[2]
  GI50: 3130 nM
  TGI: 69.2 µM
HCT-116
  GI50: 3420 nM
HOP-62
  GI50: 5210 nM
SK-OV-3
  GI50: 7.04 µM
OVCAR-4
  GI50: 9190 nM
HCC 2998
  GI50: 15.1 µM
SF-539
  GI50: 3050 nM
U-251
  GI50: 2680 nM
COLO 205
  GI50: 18.5 µM
[3]
  GI50: 6.64 µM
RXF 393
  GI50: 4.58 µM
KM12
  GI50: 5.07 µM
HT-29
  GI50: 3.29 µM
SN12C
  GI50: 3.37 µM
CCRF-CEM
  GI50: 3660 nM
[4]
  GI50: 6170 nM
786-0
  GI50: 9.64 µM
[5]
  GI50: 4.52 µM
  TGI: 71.3 µM
[6]
  GI50: 4.96 µM
UO-31
  GI50: 3.01 µM
SF-268
  GI50: 4.13 µM
RPMI-8226
  GI50: 3340 nM
MCF7
  GI50: 4.52 µM
[7]
  GI50: 5270 nM
  TGI: 87.8 µM
LOX IMVI
  GI50: 3940 nM
BT-549
  GI50: 2190 nM
OVCAR-3
  GI50: 1270 nM
